The text below walks through data of ChEMBL document CHEMBL5505965 (Eur J Med Chem, 2024).

Each structure is given as a SMILES string. pIC50: −log10 of the molar value. ≈ marks a conversion by molar mass, not a printed value. Where only a bound is given, the exact number is not on record here.

The nature of assay [1]: Inhibition of NDM1 (unknown origin).
The test system of assay [2] is Escherichia coli. Kind of assay: Synergistic anti-bacterial activity Escherichia coli E.cloni MP30-63 expressing blaNDM- gene assessed as decrease in meropenem MIC at 500 uM. Format: functional.
The subject of assay [3] is Escherichia coli. The experiment in a line: Synergistic anti-bacterial activity Escherichia coli E.cloni MP30-57 expressing blaVIM- gene assessed as decrease in meropenem MIC at 500 uM. The assay is classed as functional.
Assay [4] relates to Escherichia coli. The experiment in a line: Synergistic anti-bacterial activity Escherichia coli E.cloni MP30-58 expressing blaIMP- gene assessed as decrease in meropenem MIC at 500 uM. Format: functional.
Assay [5] deals with Escherichia coli. The experiment in a line: Synergistic anti-bacterial activity Escherichia coli E.cloni MP30-63 expressing blaNDM- gene assessed as fold reduction in meropenem MIC at 500 uM. The assay is classed as functional.
Assay [6] relates to Escherichia coli. The experiment in a line: Synergistic anti-bacterial activity Escherichia coli E.cloni MP30-58 expressing blaIMP- gene assessed as fold reduction in meropenem MIC at 500 uM. The assay is classed as functional.
Assay [7] has as its system Escherichia coli. Kind of assay: Synergistic anti-bacterial activity Escherichia coli E.cloni MP30-57 expressing blaVIM- gene assessed as fold reduction in meropenem MIC at 500 uM. The assay is classed as functional.
Assay [8] has as its system Escherichia coli. Kind of assay: Anti-bacterial activity against Escherichia coli E.cloni MP30-63 expressing blaNDM- gene assessed as decrease in bacterial growth. The assay is classed as functional. In short, it runs like this: (§1)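 Test compound held at a fixed 500 μM in E. coli producing the B1 metallo-β-lactamase (NDM-1, VIM-2 or IMP-26). Growth was checked with the compound alone and in combination with meropenem. Read-out was the meropenem MIC (mg/L) and its fold reduction.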

In assay [9] the test system is Escherichia coli. The experiment in a line: Anti-bacterial activity against Escherichia coli E.cloni MP30-57 expressing blaVIM- gene assessed as decrease in bacterial growth. Format: functional. The gist of the method: as §1
In assay [10] the test system is Escherichia coli. The experiment in a line: Anti-bacterial activity against Escherichia coli E.cloni MP21-05 assessed as decrease in bacterial growth. The assay is classed as functional.
Assay [11] concerns Escherichia coli. Kind of assay: Anti-bacterial activity against Escherichia coli E.cloni MP30-58expressing blaIMP- gene assessed as decrease in bacterial growth. The assay is classed as functional. In short, it runs like this: as §1

In general, pIC50 refers to the IC50 on a negative log10 scale, so that one unit is a factor of ten. Usually MIC stands for the lowest concentration found to suppress growth.

With `C[C@@H](CS)C(=O)N1CCC[C@H]1C(=O)O`, the pIC50 in assay [1] was less than 3.30.

As to `O=C(O)[C@H]1CCCCN1C(=O)CC(S)C(F)(F)F` (some centres not stated), the pIC50 in assay [1] is 3.84.

Turning to `O=C(CC(S)C(F)(F)F)NCc1ccc(C(=O)O)cc1` (configuration not stated), the pIC50 in assay [1] is less than 3.52.

In the case of `O=C(NCc1ccccc1)C(CS)C(F)(F)F` (racemic), the pIC50 in assay [1] is 4.70.

Take `O=C(O)[C@H]1CCCCN1C(=O)C(CS)C(F)(F)F` (some centres not stated): the MIC in the assay on Escherichia coli [2] worked out at 0.5 µg/mL; in the assay on Escherichia coli [3], 0.125 µg/mL; in the assay with Escherichia coli [4], 0.5 µg/mL. Further, the pIC50 in [1] is 5.49. Also, the “fold change (FC)” value with Escherichia coli [5] was found to be 32.

Turning to `O=C(O)[C@@H]1CCCN1C(=O)[C@@H](CS)C(F)(F)F`, the values for the MIC with Escherichia coli [2], in the assay with Escherichia coli [3] and in the assay on Escherichia coli [4] were 4 µg/mL, 0.06 µg/mL and 0.25 µg/mL, respectively. Further, the “fold change (FC)” value with Escherichia coli [6] and with Escherichia coli [7] was 8 in each case. The compound also had a negative logarithm of the IC50 (pIC50) in assay [1] of 5.21.

In assay [1], `O=C(O)c1ccc(CNC(=O)C(CS)C(F)(F)F)cc1` (configuration not stated) had a pIC50 of 4.19.

Compound `O=C(O)[C@@H]1CCCN1C(=O)CC(S)C(F)(F)F` (some centres not stated) showed a pIC50 in assay [1] of less than 3.52.

Regarding `C[C@@H](O)[C@H]1C(=O)N2C(C(=O)O)=C(S[C@@H]3CN[C@H](C(=O)N(C)C)C3)[C@H](C)[C@H]12` [MEROPENEM], the MIC in the assay with Escherichia coli [8] came to 32 µg/mL (≈ 83.4 µM); in the assay on Escherichia coli [9], 0.5 µg/mL (≈ 1.3 µM); with Escherichia coli [10] it was 0.03 µg/mL (≈ 0.0782 µM); with Escherichia coli [11] it was 2 µg/mL (≈ 5.22 µM).

`O=C(O)[C@H]1CCCN1C(=O)[C@H](CS)C(F)(F)F` showed a pIC50 in assay [1] of 5.35.

As for `O=C(CC(S)C(F)(F)F)Nc1ccccc1` (configuration not stated), the pIC50 in assay [1] was 4.66.

In assay [1], `O=C(O)[C@@H]1CCCN1C(=O)[C@H](CS)C(F)(F)F` had a pIC50 of 4.22.

In the case of `O=C(CC(S)C(F)(F)F)Nc1ccc(C(=O)O)cc1` (configuration not stated), the negative logarithm of the IC50 (pIC50) in [1] is 5.25.

With `O=C(O)[C@@H]1CCCN1C(=O)C(CS)C(F)(F)F` (some centres not stated), the pIC50 in assay [1] is 4.43.

On to `O=C(O)[C@H]1CCCN1C(=O)[C@@H](CS)C(F)(F)F`, for which the MIC in the assay on Escherichia coli [2] was 4 µg/mL; in the assay with Escherichia coli [3], 0.25 µg/mL; in the assay with Escherichia coli [4] it was 4 µg/mL. The compound further showed a pIC50 in assay [1] of 6.52.

In assay [1], `C[C@@H](CS)C(=O)N1CCC[C@@H]1C(=O)O` had a pIC50 of 4.19.

`O=C(NCc1ccccc1)[C@H](CS)C(F)(F)F`: the pIC50 in [1] was 5.00.

Turning to `O=C(O)[C@H]1CCCN1C(=O)CC(S)C(F)(F)F` (some centres not stated), the pIC50 in [1] is less than 3.52.

`O=C(Nc1ccccc1)C(CS)C(F)(F)F` (configuration not stated) gave a pIC50 in assay [1] of 5.47.

Consider `O=C(CC(S)C(F)(F)F)NCc1ccccc1` (configuration not stated), for which, in assay [1], the pIC50 was less than 3.52.

On to `O=C(NCc1ccccc1)[C@@H](CS)C(F)(F)F`, for which the pIC50 in [1] was 4.12.

In [1], `O=C(O)C1CCN(C(=O)CC(S)C(F)(F)F)CC1` (configuration not stated) gave a pIC50 of less than 3.52.

As to `O=C(O)C1CCN(C(=O)C(CS)C(F)(F)F)CC1` (configuration not stated), the MIC in the assay on Escherichia coli [2] is 1 µg/mL; in the assay with Escherichia coli [3], 0.125 µg/mL; in the assay on Escherichia coli [4], 2 µg/mL. For the same compound, the pIC50 in assay [1] was 5.66. Also, the “fold change (FC)” value in the assay on Escherichia coli [5] is reported as 32.
